Assay results: paper PMC12714840 (Nature Communications, 2025)

Assays:
Human GPR99 (WT) = Human GPR99 (WT) (Homo sapiens, UniProt Q96P68); assay: cAMP inhibition assay; type: cell-based
How it was run: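 HeLa cells transiently expressing human GPR99 for 24 h, pretreated 12 h at 37 °C with 250 ng/mL PTX or vehicle. Cells harvested in HBSS with 5 mM HEPES, 0.1% BSA and 0.5 mM IBMX, then stimulated 30 min with varying ligand concentrations plus 2.5 μM forskolin. cAMP read by LANCE Ultra kit. Data are % of maximal response, mean ± SEM, ≥3 independent experiments; EC50 from three-parameter curve fit.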

Human GPR99 (wild-type) = Human GPR99 (wild-type) (Homo sapiens, UniProt Q96P68); assay: IP-one accumulation assay, wild-type receptor; type: cell-based; conditions: WT
GPR99 = GPR99 (Homo sapiens, UniProt Q96P68); conditions: GPR99 recognition of oxoglutarate; cited from earlier work
GPR99/OXGR1 = GPR99/OXGR1 (Homo sapiens, UniProt Q96P68); conditions: oxoglutarate for GPR99/OXGR1; no reference given; cited from earlier work
GPR99/OXGR1 C141A = GPR99/OXGR1 C141A (Homo sapiens, UniProt Q96P68, C141A); assay: IP-one accumulation assay, C141A mutant; type: cell-based; conditions: C141A vs WT
GPR99/OXGR1 R148A = GPR99/OXGR1 R148A (Homo sapiens, UniProt Q96P68, R148A); assay: IP-one accumulation assay, R148A mutant; type: cell-based; conditions: R148A vs WT
GPR99/OXGR1 K32A = GPR99/OXGR1 K32A (Homo sapiens, UniProt Q96P68, K32A); assay: IP-one accumulation assay, K32A mutant; type: cell-based; conditions: K32A vs WT; oxoglutarate stimulation
GPR99/OXGR1 Y92A = GPR99/OXGR1 Y92A (Homo sapiens, UniProt Q96P68, Y92A); assay: IP-one accumulation assay, Y92A mutant; type: cell-based; conditions: Y92A vs WT; oxoglutarate stimulation
[1] = 250 ng/mL PTX pretreatment 12 h

Compound | effect on cAMP response elicited by LTE4 (Human GPR99 (WT); [1]) | effect on LTE4-induced IP1 accumulation (Human GPR99 (wild-type); [1]) | EC50 (GPR99) | affinity (Kd) (GPR99/OXGR1) | effect of alanine substitution on oxoglutarate-induced receptor activation (IP1) (GPR99/OXGR1 C141A) | cAMP reduction downstream of Gi coupling (Human GPR99 (WT); HeLa, 2.5 μM forskolin) | effect of alanine substitution on oxoglutarate-induced receptor activation (IP1) (GPR99/OXGR1 R148A) | increase in EC50 (IP1 accumulation) (GPR99/OXGR1 K32A) | maximum response (Emax), IP1 accumulation (GPR99/OXGR1 K32A) | IP1 accumulation (PLC pathway downstream of Gq) (Human GPR99 (wild-type); HeLa) | increase in EC50 (IP1 accumulation) (GPR99/OXGR1 Y92A) | maximum response (Emax), IP1 accumulation (GPR99/OXGR1 Y92A)
pertussis toxin [PTX] | abrogated | without affecting IP1 accumulation | – | – | – | – | – | – | – | – | – | –
O=C(O)CCC(=O)C(=O)O [oxoglutarate, 2-oxoglutarate] | – | – | ~200 µM | hundreds of micromolar | little effect | failed to stimulate cAMP reduction | little effect | more than 100 fold | remained unchanged | increased IP1 accumulation | more than 100 fold | remained unchanged
